Data published in ChEMBL document CHEMBL1125219, “A selective, reversible, competitive inhibitor of monoamine oxidase A containing no nitrogen, with negligible potentiation of tyramine-induced blood pressure rise” (J Med Chem, 1991).

What was measured:
[1] = target: T1, Amine oxidase [flavin-containing] A (Rattus norvegicus, UniProt P21396); assay: The compound was tested ex vivo for inhibition of Monoamine Oxidase A in rat brain; format: functional, tissue-based
T1 sequence (P21396 whole entry): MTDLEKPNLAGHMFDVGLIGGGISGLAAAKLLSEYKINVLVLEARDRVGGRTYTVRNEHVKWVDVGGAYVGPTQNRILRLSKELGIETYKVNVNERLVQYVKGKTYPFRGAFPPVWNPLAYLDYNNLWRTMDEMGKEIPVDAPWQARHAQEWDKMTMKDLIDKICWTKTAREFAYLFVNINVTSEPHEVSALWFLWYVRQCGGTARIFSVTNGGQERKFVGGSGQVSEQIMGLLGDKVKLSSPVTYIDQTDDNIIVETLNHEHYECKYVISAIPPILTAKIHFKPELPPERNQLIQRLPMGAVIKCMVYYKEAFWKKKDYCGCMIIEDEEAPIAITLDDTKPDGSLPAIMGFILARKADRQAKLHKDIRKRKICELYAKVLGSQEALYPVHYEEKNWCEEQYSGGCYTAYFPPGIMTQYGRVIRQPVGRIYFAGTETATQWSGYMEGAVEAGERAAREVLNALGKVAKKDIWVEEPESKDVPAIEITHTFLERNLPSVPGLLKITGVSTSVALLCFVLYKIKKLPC

[2] = target: T1, Amine oxidase [flavin-containing] A; assay: The compound was tested in vitro for inhibition of Monoamine Oxidase A from rat brain
How it was run: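 Double-label radiometric assay on washed rat brain mitochondria with the test agent in vitro. Substrates were at about twice Km, and each activity was independent of the other.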

[3] = target: T1, Amine oxidase [flavin-containing] A; assay: In vivo effective dose against Monoamine Oxidase A in rat brain; format: functional, organism-based
[4] = target: T2, Amine oxidase [flavin-containing] A (Homo sapiens, UniProt P21397); assay: In vitro binding affinity towards Monoamine Oxidase A in human
T2 sequence (P21397 whole entry): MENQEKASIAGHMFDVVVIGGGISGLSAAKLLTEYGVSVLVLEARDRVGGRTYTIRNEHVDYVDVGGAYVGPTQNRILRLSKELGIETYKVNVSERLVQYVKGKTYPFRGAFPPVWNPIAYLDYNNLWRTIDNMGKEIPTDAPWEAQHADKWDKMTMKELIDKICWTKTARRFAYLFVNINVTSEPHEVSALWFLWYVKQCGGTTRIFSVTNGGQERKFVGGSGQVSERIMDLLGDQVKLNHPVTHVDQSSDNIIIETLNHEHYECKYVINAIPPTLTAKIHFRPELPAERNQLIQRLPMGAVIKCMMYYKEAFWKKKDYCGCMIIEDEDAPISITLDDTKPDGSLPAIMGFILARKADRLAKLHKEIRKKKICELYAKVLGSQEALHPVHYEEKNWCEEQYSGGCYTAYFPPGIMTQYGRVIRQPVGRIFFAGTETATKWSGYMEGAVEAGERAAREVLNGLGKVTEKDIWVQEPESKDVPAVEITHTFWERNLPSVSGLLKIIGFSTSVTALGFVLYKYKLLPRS

[5] = target: T1, Amine oxidase [flavin-containing] A; assay: In vitro binding affinity towards Monoamine Oxidase A in rat
[6] = target: T1, Amine oxidase [flavin-containing] A; assay: The compound was tested ex vivo for percentage inhibition of Monoamine Oxidase A in rat brain at 20 mg/Kg; format: functional, tissue-based
[7] = target: T1, Amine oxidase [flavin-containing] A; assay: The compound was tested ex vivo for percentage inhibition of Monoamine Oxidase A in rat brain at 30 mg/kg; format: functional, organism-based; set-up: dose 30 mg/kg
[8] = target: T1, Amine oxidase [flavin-containing] A; assay: The compound was tested ex vivo for percentage inhibition of Monoamine Oxidase A in rat brain at 20 mg/kg; NS=No significant inhibition; format: functional, organism-based; set-up: dose 20 mg/kg

Structure (SMILES)	ED50 [1] [mg/kg]	IC50 [2] [nM]	also measured
CC(O)c1cccc2c1S(=O)(=O)c1ccccc1O2 (configuration not stated)	30	400	
O=S1(=O)c2ccccc2Oc2cccc(C(O)CO)c21 (configuration not stated)	20	1200	
CCc1cccc2c1S(=O)(=O)c1ccccc1O2	20	35	ED50 [3]: 8 mg/kg; Ki [4]: 10 nM; Ki [5]: 10 nM
O=S1(=O)c2ccccc2Oc2cccc(CCO)c21		20	inhibition at 20 mg/kg [6]: 55%
C=Cc1cccc2c1S(=O)(=O)c1ccccc1O2	20	40	
CC(=O)c1cccc2c1S(=O)(=O)c1ccccc1O2		2000	inhibition at 30 mg/kg [7]: 70%
O=C(O)Cc1cccc2c1S(=O)(=O)c1ccccc1O2		30000	Inhibition [8]: Not Active
